Test results from publication PMC8458982 (The Journal of Biological Chemistry, 2021).
Values joined by “and” are separate entries in the source; they are usually repeats but may differ in a detail not shown here. Equal entries are not always repeated.

Tests used:
Assay type in all cases: cell-based
hTRPC6 mutant ^hY705W = hTRPC6 mutant ^hY705W (Homo sapiens, UniProt Q9Y210, Y705W); experiment: whole-cell patch-clamp, hTRPC6 mutant Y705W
hTRPC6 mutant ^hE672C = hTRPC6 mutant ^hE672C (Homo sapiens, UniProt Q9Y210, E672C); experiment: whole-cell patch-clamp, hTRPC6 mutant E672C
mouse TRPC6 (mTRPC6-WT) = target: T1, mouse TRPC6 (mTRPC6-WT) (Mus musculus, UniProt Q61143); experiment: whole-cell patch-clamp, mTRPC6-WT expressed in HEK293 cells
T1 sequence (Q61143 1-930): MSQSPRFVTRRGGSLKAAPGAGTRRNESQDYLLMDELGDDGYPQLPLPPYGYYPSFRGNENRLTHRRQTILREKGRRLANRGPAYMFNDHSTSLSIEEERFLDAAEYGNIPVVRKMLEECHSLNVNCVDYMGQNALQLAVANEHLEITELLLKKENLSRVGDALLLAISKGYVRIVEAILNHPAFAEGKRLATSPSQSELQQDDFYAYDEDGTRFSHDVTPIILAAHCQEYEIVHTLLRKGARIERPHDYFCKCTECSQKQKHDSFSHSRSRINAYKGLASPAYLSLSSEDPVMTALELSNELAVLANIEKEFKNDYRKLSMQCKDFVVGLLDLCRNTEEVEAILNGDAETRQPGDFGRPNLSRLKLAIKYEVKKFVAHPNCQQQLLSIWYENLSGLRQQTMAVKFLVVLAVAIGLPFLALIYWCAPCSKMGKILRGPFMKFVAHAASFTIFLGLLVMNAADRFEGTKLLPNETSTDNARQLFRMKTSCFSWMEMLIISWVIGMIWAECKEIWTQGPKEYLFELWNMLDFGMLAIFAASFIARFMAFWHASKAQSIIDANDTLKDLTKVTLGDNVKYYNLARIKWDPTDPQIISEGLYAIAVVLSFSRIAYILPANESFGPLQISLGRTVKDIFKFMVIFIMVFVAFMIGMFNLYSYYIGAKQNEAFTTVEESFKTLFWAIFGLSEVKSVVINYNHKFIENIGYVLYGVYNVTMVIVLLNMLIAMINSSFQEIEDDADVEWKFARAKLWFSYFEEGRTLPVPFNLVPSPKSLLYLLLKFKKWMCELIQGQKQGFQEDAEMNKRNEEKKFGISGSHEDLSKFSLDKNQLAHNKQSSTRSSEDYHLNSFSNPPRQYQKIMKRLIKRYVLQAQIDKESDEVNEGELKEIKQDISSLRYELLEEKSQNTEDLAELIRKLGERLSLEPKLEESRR
Method in brief: (§1)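 Transiently transfected HEK293 cells expressing mouse or human TRPC6 WT, or sequence-verified mouse point mutants, recorded 24–48 h post-transfection. Conventional whole-cell clamp at −60 mV and 23 °C, gap-free; test compound applied by Y-tube. Pipette: CsCl/HEPES/BAPTA, 400 nM free Ca2+, pH 7.2. Bath: NaCl-based, 2 mM CaCl2, pH 7.4. EC50 from Hill fit of concentration–current data. Mutant screen used current ratios (10/5 μM or 3/1 μM). At least 3 transfection batches.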

mTRPC6 mutant ^mY704W = mTRPC6 mutant ^mY704W (Mus musculus, UniProt Q61143, Y704W); experiment: whole-cell patch-clamp, mTRPC6 mutant Y704W
Method in brief: as §1

Sequence of mTRPC6 mutant ^mY704W (Q61143 whole entry Y704W): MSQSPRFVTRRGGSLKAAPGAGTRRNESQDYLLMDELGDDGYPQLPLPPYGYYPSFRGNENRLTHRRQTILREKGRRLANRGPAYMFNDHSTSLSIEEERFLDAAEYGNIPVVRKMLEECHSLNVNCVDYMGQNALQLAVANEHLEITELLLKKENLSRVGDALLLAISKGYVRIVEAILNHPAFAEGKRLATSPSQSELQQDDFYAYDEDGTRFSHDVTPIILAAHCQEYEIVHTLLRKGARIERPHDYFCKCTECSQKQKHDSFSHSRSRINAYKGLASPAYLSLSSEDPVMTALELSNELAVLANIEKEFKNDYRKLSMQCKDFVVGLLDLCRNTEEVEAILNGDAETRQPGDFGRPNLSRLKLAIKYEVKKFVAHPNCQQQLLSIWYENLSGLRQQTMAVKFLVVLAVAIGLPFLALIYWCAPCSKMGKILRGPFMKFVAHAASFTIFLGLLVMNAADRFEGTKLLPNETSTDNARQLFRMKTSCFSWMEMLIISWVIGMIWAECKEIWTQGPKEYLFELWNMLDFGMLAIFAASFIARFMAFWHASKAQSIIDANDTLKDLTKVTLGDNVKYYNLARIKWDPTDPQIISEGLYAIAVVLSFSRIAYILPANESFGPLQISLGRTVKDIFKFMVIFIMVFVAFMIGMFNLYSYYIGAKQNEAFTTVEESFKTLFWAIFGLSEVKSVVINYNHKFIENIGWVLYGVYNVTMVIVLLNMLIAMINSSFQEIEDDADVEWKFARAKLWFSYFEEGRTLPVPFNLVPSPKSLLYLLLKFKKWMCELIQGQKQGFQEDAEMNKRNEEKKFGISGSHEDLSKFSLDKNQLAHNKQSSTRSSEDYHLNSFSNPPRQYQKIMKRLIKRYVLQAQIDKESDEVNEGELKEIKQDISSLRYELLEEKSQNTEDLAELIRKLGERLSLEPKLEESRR
Sequence of hTRPC6 mutant ^hY705W (Q9Y210 whole entry Y705W): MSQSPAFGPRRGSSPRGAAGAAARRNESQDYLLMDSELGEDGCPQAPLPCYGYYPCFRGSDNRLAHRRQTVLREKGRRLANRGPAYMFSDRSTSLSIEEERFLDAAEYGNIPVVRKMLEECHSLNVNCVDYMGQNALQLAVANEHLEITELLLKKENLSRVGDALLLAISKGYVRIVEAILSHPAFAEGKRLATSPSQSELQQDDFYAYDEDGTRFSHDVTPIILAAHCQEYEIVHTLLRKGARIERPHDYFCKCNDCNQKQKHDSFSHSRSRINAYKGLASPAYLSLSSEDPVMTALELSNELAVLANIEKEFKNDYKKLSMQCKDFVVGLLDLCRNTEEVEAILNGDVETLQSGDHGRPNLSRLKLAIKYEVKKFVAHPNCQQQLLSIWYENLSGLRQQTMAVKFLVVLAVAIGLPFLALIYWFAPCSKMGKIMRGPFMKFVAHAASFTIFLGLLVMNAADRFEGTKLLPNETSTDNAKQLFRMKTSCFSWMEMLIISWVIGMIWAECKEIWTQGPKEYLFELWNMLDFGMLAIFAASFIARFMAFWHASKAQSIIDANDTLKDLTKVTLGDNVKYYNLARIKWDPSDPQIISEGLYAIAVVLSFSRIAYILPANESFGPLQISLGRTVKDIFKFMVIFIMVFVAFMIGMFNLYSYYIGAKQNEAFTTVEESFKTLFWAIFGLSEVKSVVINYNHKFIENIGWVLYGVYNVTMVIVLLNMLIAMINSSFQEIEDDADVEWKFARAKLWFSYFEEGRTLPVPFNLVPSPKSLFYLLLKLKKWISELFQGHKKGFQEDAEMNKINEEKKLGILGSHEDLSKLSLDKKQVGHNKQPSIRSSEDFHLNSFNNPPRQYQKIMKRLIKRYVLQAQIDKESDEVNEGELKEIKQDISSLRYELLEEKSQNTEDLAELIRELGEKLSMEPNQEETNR
Sequence of hTRPC6 mutant ^hE672C (Q9Y210 whole entry E672C): as the sequence (Q9Y210 whole entry Y705W) above, with E672C, W705Y counted along it

In the case of `CCOC(=O)N1CCC(c2cc(O)n3nc(C)c(-c4ccc(F)cc4)c3n2)CC1` [M085, Ethyl 4-(3-(4-fluorophenyl)-7-hydroxy-2-methylpyrazolo[1,5-a]pyrimidin-5-yl)piperidine-1-carboxylate], the EC50 (hTRPC6 mutant ^hY705W) is reported as 35.3 ± 6.15 µM, the EC50 (hTRPC6 mutant ^hE672C) is reported as 50.2 ± 6.65 µM and the EC50 (mouse TRPC6 (mTRPC6-WT); EC50 of channel activation, mTRPC6-WT, whole-cell, −60 mV, Hill fit) is reported as ~5 µM and 3.8 µM. For the same compound, the “ratio of M085 activation current I10 μM/I5 μM” value (mouse TRPC6 (mTRPC6-WT); mTRPC6-WT) was 1.65 ± 0.21, the “Imax (maximal current density)” value (mouse TRPC6 (mTRPC6-WT); mTRPC6-WT, 30 μM M085 (saturated)) was 75.11 ± 14.20 pA/pF and the “effect of DTNB on agonist-mediated activation” value (mouse TRPC6 (mTRPC6-WT); mTRPC6-WT, DTNB covalent modification) was “no effect”. For the same compound, the saturation concentration (mouse TRPC6 (mTRPC6-WT); mTRPC6 activation) was “approximately 10 μM”, the EC50 (mTRPC6 mutant ^mY704W) was 26.7 ± 4.04 µM and the “Imax (maximal current density)” value (mTRPC6 mutant ^mY704W; ^mY704W, 100 μM agonist) was 3.27 ± 1.12 pA/pF.
